Results: ChEMBL document CHEMBL1157150, “Synthesis, structure and antibacterial activity of novel 1-(5-substituted-3-substituted-4,5-dihydropyrazol-1-yl)ethanone oxime ester derivatives” (Bioorg Med Chem, 2008)
≈ marks a conversion by molar mass, not a printed value. Calls of active or inactive are those of the source. No cut-off for these calls is given here.

Key:
Bacillus subtilis = assay: microbe, parasite or virus in culture; assay type: functional; conditions: ATCC 6633
Escherichia coli = assay: Antibacterial activity against Escherichia coli ATCC 35218; assay type: functional
Pseudomonas fluorescens = assay: Antibacterial activity against Pseudomonas fluorescens ATCC 13525; assay type: functional
Staphylococcus aureus = assay: Antibacterial activity against Staphylococcus aureus ATCC 6538; assay type: functional
Pseudomonas aeruginosa = assay: Antibacterial activity against Pseudomonas aeruginosa ATCC 13525; assay type: functional, organism-based
Outline: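 Broth microdilution in MH medium with an inoculum of about 10⁵ cfu/mL. Compounds were serially diluted from a DMSO stock and incubated 24 h at 37 °C. MIC was read visually, then confirmed colorimetrically: MTT (2 mg/mL in PBS, pH 7.4) was added for 4–5 h at room temperature, the dye was extracted with isopropanol/5% 1 mol/L HCl for 12 h, and OD was read at 550 nm.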

[1] = Inhibition of Escherichia coli DNA gyrase supercoiling activity

MIC (Bacillus subtilis) | MIC (Escherichia coli) | MIC (Pseudomonas fluorescens) | MIC (Staphylococcus aureus) | IC50 [1] | SMILES | Activity (Pseudomonas aeruginosa)
3.12 µg/mL (≈ 6.79 µM) | 1.56 µg/mL (≈ 3.39 µM) | 6.25 µg/mL (≈ 13.6 µM) | 1.56 µg/mL (≈ 3.39 µM) | 1 µg/mL (≈ 2.17 µM) | C/C(=N/OC(=O)c1ccco1)N1N=C(c2ccc(Cl)cc2Cl)CC1c1ccccc1F (configuration not stated) | Active
1.56 µg/mL (≈ 3.06 µM) | 3.12 µg/mL (≈ 6.12 µM) | 1.56 µg/mL (≈ 3.06 µM) | 3.12 µg/mL (≈ 6.12 µM) | 8 µg/mL (≈ 15.7 µM) | C/C(=N/OC(=O)c1ccco1)N1N=C(c2ccc(Cl)cc2Cl)CC1c1ccc(C(F)(F)F)cc1 (configuration not stated) | Active
